Data reported in ChEMBL document CHEMBL1156157, “1,7-Disubstituted oxyindoles are potent and selective EP(3) receptor antagonists” (Bioorg Med Chem Lett, 2010).

Assays:
[1] = target: T1, Prostaglandin E2 receptor EP3 subtype (Homo sapiens, UniProt P43115); test: Displacement of [3H]PGE2 from human EP3 receptor in buffer
T1 sequence (P43115 whole entry): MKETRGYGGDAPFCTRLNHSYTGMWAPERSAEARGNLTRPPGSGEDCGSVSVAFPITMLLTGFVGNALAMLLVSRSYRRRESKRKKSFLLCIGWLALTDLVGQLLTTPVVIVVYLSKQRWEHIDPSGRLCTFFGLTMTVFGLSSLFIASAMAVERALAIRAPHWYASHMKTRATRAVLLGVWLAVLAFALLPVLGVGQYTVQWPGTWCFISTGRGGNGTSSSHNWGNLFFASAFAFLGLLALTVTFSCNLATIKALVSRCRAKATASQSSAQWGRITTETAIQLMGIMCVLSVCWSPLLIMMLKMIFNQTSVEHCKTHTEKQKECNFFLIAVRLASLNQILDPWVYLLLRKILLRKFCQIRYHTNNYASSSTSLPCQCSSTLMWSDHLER

Rattus norvegicus = organism: Rattus norvegicus; test: Antithrombotic activity in rat assessed as platelet aggregation; assay type: functional
How it was run: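 Functional EP3 antagonism measured in a rat platelet aggregation assay. Values reported as EC50 in nM.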

Cytochrome P450 3A4 = Cytochrome P450 3A4 (Homo sapiens, UniProt P08684); test: Inhibition of human CYP3A4 using 7-benzyloxy-4-trifluoromethylcoumarin as substrate; assay type: ADME
How it was run: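 Inhibition of human CYP3A4 with 7-benzyloxy-4-trifluoromethylcoumarin (BFC) as substrate. Values given as IC50.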

[2] = target: T1, Prostaglandin E2 receptor EP3 subtype; test: Displacement of [3H]PGE2 from human EP3 receptor in presence of 10% human serum
[3] = Metabolic stability in human liver microsomes assessed as parent compound remaining after 30 mins; assay type: ADME, Microsome; conditions: read-out: Stability
How it was run: (§1)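 Compounds incubated with liver microsomes from human, rat, mouse, dog or monkey. Read-out is percent parent compound remaining at 30 min of incubation.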

[4] = Metabolic stability in rat liver microsomes assessed as parent compound remaining after 30 mins; assay type: ADME, Microsome; conditions: read-out: Stability; how it was run: as §1
[5] = Metabolic stability in mouse liver microsomes assessed as parent compound remaining after 30 mins; assay type: ADME, Microsome; conditions: read-out: Stability; how it was run: as §1

Chain of Cytochrome P450 3A4 (P08684 whole entry): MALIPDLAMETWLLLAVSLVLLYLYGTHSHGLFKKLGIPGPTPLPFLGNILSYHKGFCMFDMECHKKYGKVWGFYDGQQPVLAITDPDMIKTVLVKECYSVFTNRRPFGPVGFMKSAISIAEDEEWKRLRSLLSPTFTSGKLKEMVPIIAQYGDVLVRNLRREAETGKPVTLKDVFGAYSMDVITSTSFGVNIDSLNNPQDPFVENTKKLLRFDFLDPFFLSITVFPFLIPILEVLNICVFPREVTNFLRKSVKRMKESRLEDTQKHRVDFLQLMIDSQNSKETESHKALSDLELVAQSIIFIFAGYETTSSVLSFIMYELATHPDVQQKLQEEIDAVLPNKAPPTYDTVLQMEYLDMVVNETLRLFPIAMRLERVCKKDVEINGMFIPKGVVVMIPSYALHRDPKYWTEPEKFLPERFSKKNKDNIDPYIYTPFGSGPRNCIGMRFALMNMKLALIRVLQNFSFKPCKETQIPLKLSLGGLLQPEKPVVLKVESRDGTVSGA

IC50 [1] [nM] | IC50 (Rattus norvegicus) [nM] | inhibition (INH) (Cytochrome P450 3A4) | IC50 [2] [nM] | remaining at 0.5 h [3] [%] | remaining at 0.5 h [4] [%] | remaining at 0.5 h [5] [%] | EC50 (Rattus norvegicus) [nM] | SMILES
1.3 | > 800 | Active | – | – | – | – | – | O=C(/C=C/c1cccc2c1N(Cc1ccc(F)c(F)c1)C(=O)C2(F)F)NS(=O)(=O)c1ccc(Cl)c(Cl)c1
1.1 | > 800 | Active | 251 | – | – | – | – | O=C(/C=C/c1cccc2c1N(Cc1ccc(Cl)cc1Cl)C(=O)C2(F)F)NS(=O)(=O)c1ccc(Cl)cc1
7.2 | > 800 | Active | 980 | – | – | – | – | O=C(/C=C/c1cccc2c1N(Cc1ccc(F)c(F)c1)C(=O)C2(F)F)NS(=O)(=O)c1cc(Cl)c(Cl)s1
7.9 | – | – | 82.4 | – | – | – | – | O=C(/C=C/c1cccc2c1N(Cc1ccc3ccccc3c1)C(=O)C21OCCO1)NS(=O)(=O)c1cc(Cl)c(Cl)s1
0.9 | – | – | 9.8 | – | – | – | – | CC1C(=O)N(Cc2ccc(Cl)cc2Cl)c2c(/C=C/C(=O)NS(=O)(=O)c3ccc(Cl)c(Cl)c3)cccc21 (stereo unspecified)
0.5 | – | – | 6.8 | 49.5 | 23.6 | 7.26 | – | CC1C(=O)N(Cc2ccc(Cl)cc2Cl)c2c(/C=C/C(=O)NS(=O)(=O)c3cccc(Cl)c3)cccc21 (stereo unspecified)
2.7 | > 800 | Active | 27.2 | – | – | – | – | O=C(/C=C/c1cccc2c1N(Cc1ccc3ccccc3c1)C(=O)C2(F)F)NS(=O)(=O)c1ccc(F)cc1
1.4 | – | – | 10.7 | – | – | – | – | CC1C(=O)N(Cc2ccc(F)c(F)c2)c2c(/C=C/C(=O)NS(=O)(=O)c3cc(F)c(F)cc3F)cccc21 (stereo unspecified)
0.6 | – | – | 20 | – | – | – | – | CC1C(=O)N(Cc2ccc3ccccc3c2)c2c(/C=C/C(=O)NS(=O)(=O)c3ccc(F)c(F)c3)cccc21 (stereo unspecified)
5.5 | > 800 | Active | 125 | – | – | – | – | O=C(/C=C/c1cccc2c1N(Cc1ccc3ccccc3c1)C(=O)C2(F)F)NS(=O)(=O)c1ccc(Cl)cc1
0.3 | – | – | 5.4 | 13.7 | 17.6 | 5.1 | 19 | CC1C(=O)N(Cc2ccc3ccccc3c2)c2c(/C=C/C(=O)NS(=O)(=O)c3cc(F)c(F)cc3F)cccc21 (stereo unspecified)
0.7 | – | – | 42 | – | – | – | – | O=C(/C=C/c1cccc2c1N(Cc1ccc(F)c(F)c1)C(=O)C2)NS(=O)(=O)c1cc(F)c(F)cc1F
0.3 | – | – | 10.2 | 73.9 | 62.5 | – | 1090 | O=C(/C=C/c1cccc2c1N(Cc1ccc3ccccc3c1)C(=O)C2)NS(=O)(=O)c1cc(F)c(F)cc1F
0.4 | – | – | 6.9 | 65.9 | 43 | 13.2 | 246 | O=C(/C=C/c1cccc2c1N(Cc1ccc3ccccc3c1)C(=O)C2)NS(=O)(=O)c1ccc(F)c(F)c1
0.4 | – | – | 55.4 | – | – | – | – | O=C(/C=C/c1cccc2c1N(Cc1ccc(F)c(F)c1)C(=O)C2)NS(=O)(=O)c1cc(Cl)c(Cl)s1
11.6 | – | – | 187 | – | – | – | – | O=C(/C=C/c1cccc2c1N(Cc1ccc3ccccc3c1)C(=O)C2(CO)CO)NS(=O)(=O)c1ccc(F)c(F)c1
0.4 | – | – | 35.5 | – | – | – | – | O=C(/C=C/c1cccc2c1N(Cc1ccc(F)c(F)c1)C(=O)C2)NS(=O)(=O)c1cccc(Cl)c1
2.3 | – | – | 243 | – | – | – | – | O=C(/C=C/c1cccc2c1N(Cc1ccc3ccccc3c1)C(=O)C2(CO)CO)NS(=O)(=O)c1cc(Cl)c(Cl)s1
13.7 | – | – | 260 | – | – | – | – | O=C(/C=C/c1cccc2c1N(Cc1ccc3ccccc3c1)C(=O)C2=O)NS(=O)(=O)c1cccs1
0.7 | – | – | 3.3 | 54.3 | 23.5 | 39.1 | 137 | O=C(/C=C/c1cccc2c1N(Cc1ccc(Cl)cc1Cl)C(=O)C2)NS(=O)(=O)c1ccc(F)c(F)c1
1.6 | – | – | 33.9 | – | – | – | – | O=C(/C=C/c1cccc2c1N(Cc1ccc3ccccc3c1)C(=O)C2=O)NS(=O)(=O)c1ccc(F)cc1
0.5 | – | – | 9.4 | 50.4 | 21 | 33.9 | 290 | O=C(/C=C/c1cccc2c1N(Cc1ccc(Cl)cc1Cl)C(=O)C2)NS(=O)(=O)c1cccc(Cl)c1
16.5 | > 800 | Active | 721 | – | – | – | – | O=C(/C=C/c1cccc2c1N(Cc1ccc(F)c(F)c1)C(=O)C2(F)F)NS(=O)(=O)c1cc(F)c(F)cc1F

IC50 [1] [nM] | IC50 (Rattus norvegicus) [nM] | inhibition (INH) (Cytochrome P450 3A4) | IC50 [2] [nM] | remaining at 0.5 h [3] [%] | remaining at 0.5 h [4] [%] | remaining at 0.5 h [5] [%] | EC50 (Rattus norvegicus) [nM] | SMILES
0.9 | – | – | 95.8 | – | – | – | – | CC1C(=O)N(Cc2ccc(F)c(F)c2)c2c(/C=C/C(=O)NS(=O)(=O)c3ccc(Cl)c(Cl)c3)cccc21 (stereo unspecified)
0.6 | – | – | 8.1 | 56.8 | 29.8 | 7.8 | 405 | O=C(/C=C/c1cccc2c1N(Cc1ccc3ccccc3c1)C(=O)C2)NS(=O)(=O)c1cccc(Cl)c1
4 | – | – | 39 | – | – | – | – | CC1C(=O)N(Cc2ccc(F)c(F)c2)c2c(/C=C/C(=O)NS(=O)(=O)c3cccc(Cl)c3)cccc21 (stereo unspecified)
1.2 | – | – | 3.3 | 53.3 | 26.8 | 56.1 | 316 | O=C(/C=C/c1cccc2c1N(Cc1ccc(Cl)cc1Cl)C(=O)C2)NS(=O)(=O)c1ccc(Cl)c(Cl)c1
6.5 | – | – | 136 | – | – | – | – | O=C(/C=C/c1cccc2c1N(Cc1ccc(Cl)cc1Cl)C(=O)C2=O)NS(=O)(=O)c1cc(Cl)c(Cl)s1
23.6 | – | – | – | – | – | – | – | O=C(/C=C/c1cccc2c1N(Cc1ccc3ccccc3c1)C(=O)C2)NS(=O)(=O)c1cccs1
0.6 | – | – | 17.4 | – | – | – | – | O=C(/C=C/c1cccc2c1N(Cc1ccc3ccccc3c1)C(=O)C2=O)NS(=O)(=O)c1cc(F)c(F)cc1F
0.9 | – | – | 47.8 | – | – | – | – | O=C(/C=C/c1cccc2c1N(Cc1ccc(F)c(F)c1)C(=O)C2)NS(=O)(=O)c1ccc(F)c(F)c1
0.5 | – | – | 4.3 | 48.4 | 22.4 | 4.85 | – | CC1C(=O)N(Cc2ccc(Cl)cc2Cl)c2c(/C=C/C(=O)NS(=O)(=O)c3cc(F)c(F)cc3F)cccc21 (stereo unspecified)
12.3 | – | – | 15 | – | – | – | – | O=C(/C=C/c1cccc2c1N(Cc1ccc3ccccc3c1)C(=O)C2=O)NS(=O)(=O)c1cc(Cl)c(Cl)s1
0.2 | > 800 | Active | 64.7 | – | – | – | – | O=C(/C=C/c1cccc2c1N(Cc1ccc(Cl)cc1Cl)C(=O)C2(F)F)NS(=O)(=O)c1ccc(F)cc1
0.4 | – | – | 2.8 | 24.8 | 13.1 | 5.63 | – | CC1C(=O)N(Cc2ccc3ccccc3c2)c2c(/C=C/C(=O)NS(=O)(=O)c3cccc(Cl)c3)cccc21 (stereo unspecified)
5 | > 800 | Active | 416 | – | – | – | – | O=C(/C=C/c1cccc2c1N(Cc1ccc(F)c(F)c1)C(=O)C2(F)F)NS(=O)(=O)c1cccc(Cl)c1
3.4 | – | – | 23.9 | – | – | – | 47 | CC1C(=O)N(Cc2ccc(Cl)cc2Cl)c2c(/C=C/C(=O)NS(=O)(=O)c3cc(Cl)c(Cl)s3)cccc21 (stereo unspecified)
0.2 | – | – | 4.4 | 61.6 | 50.6 | 70.1 | 361 | O=C(/C=C/c1cccc2c1N(Cc1ccc(Cl)cc1Cl)C(=O)C2)NS(=O)(=O)c1cc(F)c(F)cc1F
0.4 | – | – | 3.3 | 64.7 | 62.1 | 16 | – | CC1C(=O)N(Cc2ccc(Cl)cc2Cl)c2c(/C=C/C(=O)NS(=O)(=O)c3ccc(F)c(F)c3)cccc21 (stereo unspecified)
0.5 | – | – | 5.2 | 66.5 | 46 | 15.7 | – | O=C(/C=C/c1cccc2c1N(Cc1ccc3ccccc3c1)C(=O)C2)NS(=O)(=O)c1ccc(Cl)c(Cl)c1
0.3 | – | – | 55.4 | – | – | – | – | O=C(/C=C/c1cccc2c1N(Cc1ccc(F)c(F)c1)C(=O)C2)NS(=O)(=O)c1ccc(Cl)c(Cl)c1
1.3 | > 800 | Active | 251 | – | – | – | – | O=C(/C=C/c1cccc2c1N(Cc1ccc(F)c(F)c1)C(=O)C2(F)F)NS(=O)(=O)c1ccc(F)c(F)c1
1 | – | – | 12.7 | – | – | – | – | O=C(/C=C/c1cccc2c1N(Cc1ccc3ccccc3c1)C(=O)C2=O)NS(=O)(=O)c1ccc(Cl)c(Cl)c1
2.4 | – | – | 660 | – | – | – | – | CC1C(=O)N(Cc2ccc(Cl)cc2Cl)c2c(/C=C/C(=O)NS(=O)(=O)c3cccs3)cccc21 (stereo unspecified)
0.6 | – | – | 4.1 | 36.4 | 10.3 | 5.83 | – | CC1C(=O)N(Cc2ccc3ccccc3c2)c2c(/C=C/C(=O)NS(=O)(=O)c3ccc(Cl)c(Cl)c3)cccc21 (stereo unspecified)
